This is an account of results in ChEMBL document CHEMBL4033611, “Chlorinated Dehydrocurvularins and Alterperylenepoxide A from Alternaria sp. AST0039, a Fungal Endophyte of Astragalus lentiginosus” (J Nat Prod, 2017).

One assay has as its system MCF7. Put plainly: Cytotoxicity against human MCF7 cells after 72 hrs by resazurin/AlamarBlue dye-based fluorescence assay. Format: functional, cell-based. Particulars: MCF7, 72 h. In short, it runs like this: (§1)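 Serial dilutions of compound or DMSO vehicle added to triplicate wells in RPMI-1640 with 10% FBS, 72 h at 37 °C. Resazurin (AlamarBlue) dye then added at 1:10 dilution, 4 h more at 37 °C, fluorescence read at Ex/Em 560/590. Mean fluorescence per well compared with DMSO-treated wells as relative viable cell number; doxorubicin positive control.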
Background: The colour change of resazurin is a common sign of viable cells or microbes.

For another assay, the system named is SF-268. The experiment in a line: Cytotoxicity against human SF268 cells after 72 hrs by resazurin/AlamarBlue dye-based fluorescence assay. To be noted: SF-268, 72 h. In kind it is functional, cell-based. In short, it runs like this: as §1
The test system of another assay is NCI-H460. Put plainly: Cytotoxicity against human NCI-H460 cells after 72 hrs by resazurin/AlamarBlue dye-based fluorescence assay. Format: functional, cell-based. To be noted: NCI-H460, 72 h. In short, it runs like this: as §1
The next assay relates to PC-3M. The experiment in a line: Cytotoxicity against human PC3M cells after 72 hrs by resazurin/AlamarBlue dye-based fluorescence assay. Format: functional, cell-based. In short, it runs like this: as §1
The test system of a further assay is MDA-MB-231. The experiment in a line: Cytotoxicity against human MDA-MB-231 cells after 72 hrs by resazurin/AlamarBlue dye-based fluorescence assay. In kind it is functional, cell-based. To be noted: MDA-MB-231, 72 h. In short, it runs like this: as §1
For assay [1], the system named is Fibroblast. Put plainly: Induction of heat-shock response in mouse fibroblasts harboring reporter construct encoding enhanced green fluorescent protein at 5 uM after overnight incubation by fluorescence assay. In kind it is functional, cell-based. In short, it runs like this:
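Stably transfected reporter fibroblasts (EGFP driven by a minimal consensus heat-shock element) were seeded at 20 000 cells/well and left to attach overnight. Serial 2-fold dilutions of compound were added in triplicate, with DMSO vehicle (≤0.1%) as the negative control. After overnight incubation the cells were rinsed and read in PBS at Ex 485/Em 525 nm. Mean fluorescence ± SD was expressed relative to DMSO.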

Assay [2] deals with Transitional endoplasmic reticulum ATPase (Homo sapiens) (UniProt P55072). The experiment in a line: Inhibition of p97 in human MDA-MB-231 cells assessed as UPR activation by measuring increase in CHOP protein levels up to 20 uM after 8 hrs by Western blot analysis. Format: cell-based. In short, it runs like this: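 MDA-MB-231 cells were treated for 8 h in DMEM with 10% FBS, then harvested in SDS sample buffer, sonicated and cleared. Lysates were run on 4–20% SDS-PAGE and transferred to nitrocellulose. Blots were blocked in 5% milk and probed for CHOP, XBP1s and ATF4 (1:1000), with β-actin as loading control. Detection was by chemiluminescence. DMSO served as negative control, with CB-5083 (1.0 μM) and MG132 (5.0 μM) as comparators.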
(In general: A western blot detects proteins with antibodies after separation by electrophoresis.)

For assay [3], the species on record is Homo sapiens. The experiment in a line: Inhibition of proteasome in human MDA-MB-231 cells assessed as increase in CHOP protein levels at 5 uM after 8 hrs by Western blot analysis. Format: cell-based. Put shortly: (§2)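 Cells treated for 8 h in DMEM with 10% FBS, with DMSO negative control, CB-5083 (1.0 μM) positive control and MG132 (5.0 μM) comparator. Lysed by sonication in SDS sample buffer and run on 4–20% SDS-PAGE. Immunoblotted with anti-XBP1s, ATF4, CHOP (1:1000) and β-actin loading control, then HRP secondaries (1:3000) and chemiluminescence.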

The species entered for assay [4] is Homo sapiens. The experiment in a line: Inhibition of proteasome in human MDA-MB-231 cells assessed as UPR activation by measuring increase in ATF4 protein levels up to 20 uM after 8 hrs by Western blot analysis. In kind it is cell-based. In short, it runs like this:
as §2

For assay [5], the species on record is Homo sapiens. Put plainly: Inhibition of proteasome in human MDA-MB-231 cells assessed as increase in CHOP protein levels up to 20 uM after 8 hrs by Western blot analysis. Format: cell-based. In short, it runs like this:
as §2

The species entered for assay [6] is Homo sapiens. The experiment in a line: Inhibition of proteasome in human MDA-MB-231 cells assessed as increase in XBP1 protein levels up to 20 uM after 8 hrs by Western blot analysis. In kind it is cell-based. Put shortly: as §2
Assay [7] deals with Fibroblast. The experiment in a line: Induction of heat-shock response in mouse fibroblasts harboring reporter construct encoding enhanced green fluorescent protein at 1.25 to 5 uM after overnight incubation by fluorescence assay. Format: functional, cell-based. In short, it runs like this: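 Reporter fibroblasts carry EGFP driven by a minimal consensus heat-shock element. Seeded at 20 000 cells/well and attached overnight. Serial 2-fold dilutions added in triplicate, with DMSO (≤0.1%) as negative control and monocillin I as positive control. Incubated overnight, rinsed with PBS, fluorescence read at 485/525 nm. Reported as mean ± SD of triplicates, also as a percentage of the DMSO control; three independent experiments.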

SMILES strings stand for the structures. Activity calls are given as the source filed them. The rule behind the calls is not given here. Peptide text beside a SMILES is read from it. * marks the point of attachment. Cbz = O=C(OCc1ccccc1)*

Transitional endoplasmic reticulum ATPase (Homo sapiens), sequence (P55072 2-806 limits assumed): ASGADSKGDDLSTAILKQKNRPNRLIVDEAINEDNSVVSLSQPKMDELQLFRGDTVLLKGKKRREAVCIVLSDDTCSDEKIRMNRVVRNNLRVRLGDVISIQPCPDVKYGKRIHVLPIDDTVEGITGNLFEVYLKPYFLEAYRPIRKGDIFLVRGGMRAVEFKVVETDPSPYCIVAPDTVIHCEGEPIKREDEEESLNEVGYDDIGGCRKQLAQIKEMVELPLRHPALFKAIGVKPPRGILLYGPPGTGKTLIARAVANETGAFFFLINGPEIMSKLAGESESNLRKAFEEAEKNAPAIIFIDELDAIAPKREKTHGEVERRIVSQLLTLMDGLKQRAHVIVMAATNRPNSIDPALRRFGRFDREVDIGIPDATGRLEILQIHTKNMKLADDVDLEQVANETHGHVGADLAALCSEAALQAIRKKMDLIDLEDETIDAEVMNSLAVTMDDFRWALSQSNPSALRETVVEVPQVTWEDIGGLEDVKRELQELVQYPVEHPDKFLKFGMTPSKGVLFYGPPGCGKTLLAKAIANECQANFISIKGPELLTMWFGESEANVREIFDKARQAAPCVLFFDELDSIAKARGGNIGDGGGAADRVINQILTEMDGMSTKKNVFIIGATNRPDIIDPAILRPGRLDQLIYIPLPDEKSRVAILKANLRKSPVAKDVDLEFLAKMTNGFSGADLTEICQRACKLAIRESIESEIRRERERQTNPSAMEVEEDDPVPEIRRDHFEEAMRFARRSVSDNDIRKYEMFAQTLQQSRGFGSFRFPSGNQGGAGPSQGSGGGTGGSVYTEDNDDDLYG

The term IC50 denotes the concentration at which inhibition is half-maximal. `C[C@H]1CCC/C=C/C(=O)c2c(cc(O)c(Cl)c2O)CC(=O)O1`: the IC50 is 1990 nM in the assay on MCF7; 1.41 µM with SF-268; 1450 nM in the assay with NCI-H460; 1710 nM in the assay with PC-3M; 2950 nM in the assay on MDA-MB-231. Besides, the outcome in the assay on Fibroblast [1] was Active.
On to `C[C@H]1CCC/C=C/C(=O)c2c(O)c(Cl)c(O)c(Cl)c2CC(=O)O1`, for which, in assay [2], the inhibition entry is “Active”. Moreover, the outcome in the assay with Fibroblast [1] was Active.
`COc1cccc2c1C(=O)c1c(O)c3c(c(O)c1C2=O)C[C@@](O)(C(=O)CO)C[C@@H]3O[C@H]1C[C@H](N)[C@H](O)[C@H](C)O1` [DOXORUBICIN] returned an IC50 with PC-3M of 240 nM.
Regarding `CC(C)C[C@@H](C=O)NC(=O)[C@H](CC(C)C)NC(=O)[C@H](CC(C)C)NC(=O)OCc1ccccc1` (Cbz-Leu-Leu-Leu-aldehyde), the inhibition entry in the assay filed under Homo sapiens [3] is “Active”.
Take `C[C@H]1CCC/C=C/C(=O)c2c(O)cc(O)cc2CC(=O)O1` [DEHYDROCURVULARIN]: the inhibition entry in the assay filed under Homo sapiens [4], in the assay filed under Homo sapiens [5] and in the assay filed under Homo sapiens [6] was “Active” in each case. Also, the IC50 is 4.73 µM with SF-268, 3570 nM with NCI-H460, 4510 nM in the assay on PC-3M and more than 5000 nM with MDA-MB-231. Further, the result with Fibroblast [7] was Active.
